From ChEMBL document CHEMBL5137109, “Tunable Cysteine-Targeting Electrophilic Heteroaromatic Warheads Induce Ferroptosis” (J Med Chem, 2022)
Activity calls are given as the source filed them. The rule behind the calls is not given here.

Columns and labels:
[1] = Selectivity ratio of IC50 for human HCT-116 cells to IC50 for human NCI-H522 cells by methylene blue staining based analysis; assay type: functional
[2] = test system: HCT-116; experiment: Cytotoxicity against human HCT-116 cells assessed as reduction in cell viability incubated for 3 days by methylene blue staining based analysis; assay type: functional; conditions: HCT-116, 72 h
[3] = test system: NCI-H522; experiment: Cytotoxicity against human NCI-H522 cells assessed as reduction in cell viability incubated for 3 days by methylene blue staining based analysis; assay type: functional; conditions: NCI-H522, 72 h
[4] = test system: NCI-H522; experiment: Induction of lipid peroxidation in human NCI-H522 cells assessed as increase in C11-BODIPY oxidation at 5 uM incubated for 3 hrs by flow cytometry; assay type: functional, cell-based
Procedure, shortened: (§1)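 NCI-H522 cells (~70% density) plated in dishes overnight, then treated with compound or DMSO plus C11-BODIPY 581/591 (1 μM) added at treatment. After 3 h or 6 h, cells washed, trypsinized, resuspended in PBS with 2% FBS and analysed by flow cytometry (preferably 20×10³ cells). Oxidation compared with DMSO treatment.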

[5] = test system: NCI-H522; experiment: Induction of lipid peroxidation in human NCI-H522 cells assessed as increase in C11-BODIPY oxidation at 40 uM incubated for 6 hrs by flow cytometry; assay type: functional, cell-based; procedure, shortened: as §1
[6] = test system: NCI-H522; experiment: Cytotoxicity against human NCI-H522 cells assessed as time required to cause 50% irreversible cell death treated with compound followed by washing for every 30 mins for 6 hrs by methylene blue staining based analysis; assay type: functional
Procedure, shortened: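 NCI-H522 cells, 5*10³/well (n=3), plated overnight, then treated with compound or DMSO. Wells washed immediately after treatment and then at 30-min intervals up to 6 h; last wells not washed. Methylene blue in 50% ethanol fix/stain 30 min RT, dye dissolved in 0.1N HCl, A668. Each point taken as % survival of matching DMSO-treated cells.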

[7] = test system: NCI-H522; experiment: Induction of lipid peroxidation in human NCI-H522 cells assessed as increase in C11-BODIPY oxidation at 5 uM incubated for 6 hrs by flow cytometry; assay type: functional, cell-based; procedure, shortened: as §1
[8] = test system: NCI-H522; experiment: Cytotoxicity against human NCI-H522 cells assessed as reduction in cell survival at 4.5 uM incubated for 3 days in presence of ferroptosis inhibitor, liproxstatin-1 by methylene blue staining based analysis; assay type: functional; conditions: time 3.0 day
Procedure, shortened: (§2)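 NCI-H522 cells seeded at 25×10³/well (n=3), adhered overnight, then exposed to compound with or without liproxstatin-1 (0.25 μM). After 3 days, methylene blue staining with HCl elution and A668. Results given as % relative to DMSO control, mean ± SD, n=3, one-way ANOVA. Fold change is IC50 (with liproxstatin-1)/IC50 (alone).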

[9] = test system: NCI-H522; experiment: Induction of lipid peroxidation in human NCI-H522 cells assessed as increase in C11-BODIPY oxidation at 20 uM incubated for 6 hrs by flow cytometry; assay type: functional, cell-based; procedure, shortened: as §1
[10] = test system: NCI-H522; experiment: Induction of lipid peroxidation in human NCI-H522 cells assessed as increase in C11-BODIPY oxidation at 10 uM incubated for 3 hrs by flow cytometry; assay type: functional, cell-based
Procedure, shortened: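 NCI-H522 cells at ~70% density, plated overnight, treated with compound or DMSO together with C11-BODIPY 581/591 (1 μM) for 3 h or 6 h. Cells then PBS-washed, trypsinised, resuspended in PBS with 2% FBS and read by flow cytometry, preferably 20*10³ cells. Oxidation compared with DMSO treatment.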

[11] = test system: MDA-MB-468; experiment: Cytotoxicity against human MDA-MB-468 cells assessed as reduction in cell viability incubated for 3 days by methylene blue staining based analysis; assay type: functional; conditions: MDA-MB-468, 72 h
[12] = Cytotoxicity against mouse MEF cells assessed as reduction in cell viability incubated for 3 days by methylene blue staining based analysis; assay type: toxicity
[13] = test system: U2OS; experiment: Cytotoxicity against human U2OS cells assessed as reduction in cell viability incubated for 3 days by methylene blue staining based analysis; assay type: functional; conditions: 72 h
[14] = Cytotoxicity against human WI-38 cells assessed as reduction in cell viability incubated for 3 days by methylene blue staining based analysis; assay type: toxicity
[15] = test system: MDA-MB-231; experiment: Cytotoxicity against human MDA-MB-231 cells assessed as reduction in cell viability incubated for 3 days by methylene blue staining based analysis; assay type: functional; conditions: MDA-MB-231, 72 h
[16] = test system: NCI-H522; experiment: Cytotoxicity against human NCI-H522 cells assessed as reduction in cell viability incubated for 3 days in presence of ferroptosis inhibitor, liproxstatin-1 by methylene blue staining based analysis; assay type: functional; conditions: NCI-H522, 72 h; procedure, shortened: as §2
[17] = Ratio of IC50 for cytotoxicity against human NCI-H522 cells in presence of ferroptosis inhibitor, liproxstatin-1 to IC50 for cytotoxicity against human NCI-H522 cells; assay type: functional
Procedure, shortened: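 NCI-H522 cells, 25*10³/well (n=3), plated overnight, treated with compound with or without Liproxstatin-1 (0.25 μM). After 3 days, methylene blue in 50% ethanol fix/stain 30 min RT, dye dissolved in 0.1N HCl, A668. Fold change = IC₅₀ with Liproxstatin-1 / IC₅₀ without.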

[18] = test system: HT-1080; experiment: Cytotoxicity against human HT-1080 cells assessed as reduction in cell viability incubated for 3 days by methylene blue staining based analysis; assay type: functional; conditions: HT-1080, 72 h
[19] = test system: HeLa; experiment: Cytotoxicity against human HeLa cells assessed as reduction in cell viability incubated for 3 days by methylene blue staining based analysis; assay type: functional; conditions: 72 h
[20] = test system: NCI-H522; experiment: Induction of lipid peroxidation in human NCI-H522 cells assessed as increase in C11-BODIPY oxidation at 30 uM incubated for 6 hrs by flow cytometry; assay type: functional, cell-based; procedure, shortened: as §1
[21] = test system: NCI-H522; experiment: Cytotoxicity against human NCI-H522 cells assessed as reduction in cell survival at 2 uM incubated for 3 days in presence of ferroptosis inhibitor, liproxstatin-1 by methylene blue staining based analysis; assay type: functional; conditions: time 3.0 day; procedure, shortened: as §2
[22] = test system: NCI-H522; experiment: Induction of lipid peroxidation in human NCI-H522 cells assessed as increase in C11-BODIPY oxidation at 10 uM incubated for 6 hrs by flow cytometry; assay type: functional, cell-based; procedure, shortened: as §1

Row | Structure (SMILES) | Ratio IC50 [1] | IC50 [2] | IC50 [3] | also measured
1 | C#Cc1nc(C(=O)Nc2ccc(OC)cc2)cs1 | 12.52 | 8.39 µM | 0.67 µM | Activity [4]: Active
2 | CCOC(=O)c1csc(C#Cc2ccccc2)n1 |  | > 40 µM | > 40 µM | 
3 | C=Cc1nc2ccccc2s1 |  | > 40 µM | > 40 µM | 
4 | CC#CC1=Nc2ccccc2C(C)(C)O1 | >4.76 | > 40 µM | 8.4 µM | Activity [5]: Active
5 | c1ccc2ocnc2c1 [BENZO[D]OXAZOLE] |  | > 40 µM | > 40 µM | 
6 | CC#Cc1nc2ccccc2s1 |  | > 40 µM | > 40 µM | 
7 | C#CCNC(=O)c1csc(Br)n1 |  | > 40 µM | > 40 µM | 
8 | C=Cc1nc2ccccc2o1 |  | > 40 µM | > 40 µM | 
9 | C#Cc1ncccn1 |  | > 40 µM | > 40 µM | 
10 | C#Cc1nc(C(=O)N2CCN(CC)CC2)cs1 |  |  | > 1 µM | 
11 | C#Cc1nc2ccccc2n1C | 2.37 | 19.4 µM | 8.14 µM | Activity [5]: Active
12 | C#Cc1nc(C(=O)N2CCN(c3ccc(F)cc3)CC2)cs1 |  |  | 0.064 µM | 
13 | Brc1nc2ccccc2[se]1 |  | > 40 µM | > 40 µM | 
14 | Ic1nc2ccccc2o1 | 3.41 | > 40 µM | 11.7 µM | 
15 | C=Cc1nc(C(=O)OCC)cs1 |  | > 40 µM | > 40 µM | 
16 | C#Cc1nc(C(=O)N2CCN(c3ccc(C(F)(F)F)cc3)CC2)cs1 |  |  | 0.037 µM | 
17 | COC(=O)c1ccc([C@H]2c3[nH]c4ccccc4c3CC(C(=O)OC)N2C(=O)CCl)cc1 (some centres undefined) |  |  |  | IT50 [6]: 1.33 h
18 | c1ccc2[se]cnc2c1 |  | > 40 µM | > 40 µM | 
19 | C#CC1=Nc2ccccc2C(C)(C)O1 | 6.3 | 5.61 µM | 0.89 µM | Activity [7]: Active
20 | C=Cc1nc2ccccc2n1C | 4.05 | 9.5 µM | 2.34 µM | Activity [8]: Active
21 | C#Cc1sc(-c2ccc(F)cc2)nc1C(=O)OCC | 11.33 | > 40 µM | 3.53 µM | Activity [9]: Active
22 | C#Cc1nc2ccccc2[se]1 | 11.5 | 25 µM | 2.17 µM | Activity [10]: Active
23 | c1ccc2scnc2c1 [BENZO[D]THIAZOLE] |  | > 40 µM | > 40 µM | 
24 | C=Cc1csc(Br)n1 |  | > 40 µM | > 40 µM | 
25 | C#Cc1nccs1 |  | > 40 µM | > 40 µM | 
26 | Brc1nc2ccccc2o1 |  | > 40 µM | > 40 µM | 

Row | Structure (SMILES) | Ratio IC50 [1] | IC50 [2] | IC50 [3] | also measured
27 | Cc1onc(C(=O)N2CCN(C(c3ccc(Cl)cc3)c3ccc(Cl)cc3)CC2)c1[N+](=O)[O-] |  | > 1 µM | 0.044 µM | IC50 [11]: 0.066 µM; IC50 at 3 days [12]: 0.016 µM; IC50 [13]: 0.822 µM; IC50 at 3 days [14]: 0.06 µM; IC50 [15]: 0.02 µM; IC50 [16]: 34.5 µM; Ratio IC50 [17]: 784.431; IC50 [18]: 0.022 µM; IC50 [19]: 0.253 µM
28 | Ic1nc2ccccc2[se]1 |  | > 40 µM | > 40 µM | 
29 | C#Cc1nc(C(=O)Nc2ccccc2)cs1 | 7.39 | 4.88 µM | 0.66 µM | Activity [4]: Active
30 | CC#Cc1nc(C(=O)OCC)cs1 |  | > 40 µM | > 40 µM | 
31 | C#CCNC1CCC(c2csc(C#C)n2)=C1C (centres undefined) |  | > 40 µM | 2.51 µM | Activity [9]: Active
32 | C=Cc1nc2ccccc2[se]1 | >3.27 | > 40 µM | 12.2 µM | 
33 | C#Cc1nc(/C=C/C(=O)N2CCN(C(c3ccc(Cl)cc3)c3ccc(Cl)cc3)CC2)cs1 |  |  | 0.006 µM | 
34 | N#Cc1nccs1 |  | > 40 µM | > 40 µM | 
35 | C=Cc1sc(-c2ccc(F)cc2)nc1C(=O)OCC |  | > 40 µM | > 40 µM | 
36 | C#CC(=O)N1CCN(C(c2ccc(Cl)cc2)c2ccc(Cl)cc2)CC1 |  | 3.8 µM | 1.13 µM | IC50 [11]: 0.065 µM; IC50 at 3 days [12]: 0.082 µM; IC50 [13]: 0.638 µM; IC50 at 3 days [14]: 0.5 µM; IC50 [15]: 0.038 µM; IC50 [16]: 2.88 µM; Ratio IC50 [17]: 2.55; IC50 [18]: 0.376 µM; IC50 [19]: 0.303 µM
37 | C#Cc1nc(C(=O)Nc2ccc(Cl)cc2)cs1 | 29.4 | 15.9 µM | 0.54 µM | Activity [7]: Active
38 | C#Cc1nc(/C=C/C(=O)Nc2ccc(Cl)cc2)cs1 | 62.64 | 23.2 µM | 0.37 µM | Activity [4]: Active
39 | C#Cc1nc(-c2ccccc2)cs1 | >7.07 | > 40 µM | 5.65 µM | Activity [20]: Active
40 | C#Cc1nc(C(=O)OCC)cs1 | >14.98 | > 40 µM | 2.67 µM | Activity [9]: Active
41 | Ic1nc2ccccc2s1 |  | > 40 µM | > 40 µM | 
42 | Cn1cnc2ccccc21 |  | > 40 µM | > 40 µM | 
43 | Brc1nc2ccccc2s1 |  | > 40 µM | > 40 µM | 
44 | O=C(CCl)N1CCN(C(c2ccc(Cl)cc2)c2ccc(Cl)cc2)CC1 |  | 1.64 µM | 0.752 µM | IC50 [11]: 1.75 µM; IC50 at 3 days [12]: 0.352 µM; IC50 [13]: 1.71 µM; IC50 at 3 days [14]: 1.74 µM; IC50 [15]: 0.494 µM; IC50 [16]: 3.1 µM; Ratio IC50 [17]: 4.12; IC50 [18]: 0.302 µM; IC50 [19]: 2.11 µM
45 | C#Cc1csc(Br)n1 |  | > 40 µM | > 40 µM | 
46 | Cn1c(I)nc2ccccc21 | 17.16 | 17.5 µM | 1.02 µM | Activity [21]: Active
47 | C#Cc1ccccn1 |  | > 40 µM | > 40 µM | 
48 | C#Cc1nc(C(=O)N2CCN(c3ccc(Cl)cc3)CC2)cs1 |  |  | 0.028 µM | 
49 | Cn1c(Br)nc2ccccc21 |  | > 40 µM | > 40 µM | 
50 | C#CCNC(=O)c1cscn1 |  | > 40 µM | > 40 µM | 
51 | C#Cc1nc2ccccc2o1 | 9.12 | 11.6 µM | 1.26 µM | Activity [22]: Active
